FLuc act counter: firefly luciferase counter-screen for stimulation assays; P08659; ATPlite luciferase biochemical, luminescence, 10 min; 0 = ATP-free wells, 1 = DMSO control; activation factor at 10 µM; 200,000 tested, under 10 active;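 active means luciferase activation factor, scaled between plate controls, of at least 2 with compound at 10 µM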
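Assay system: Luciferase/luciferin reagent mix; Medium: PBS as buffer for the ATP substrate; Dosing: test compounds dosed from 2 mM stocks in 100% DMSO; Times: 10 min, room temperature; Signal: luminescence from luciferase reaction; Read-out: luciferase activation; Controls: No-ATP low control, compound-free enzyme-plus-ATP high control.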
Measles CPE: protection of cells from measles virus; hit rate 1.5% among 140,000; Measles virus-infected cells, CPE protection, absorbance; protection (pct of control), % at 4 µM; AID 841; in the data active means protection mostly above about 24%, no sharp cut-off; inactive means mostly below about 26%
ABCG2 inh: blocks JC-1 efflux by human ABCG2 transporter; AID 1325; hit rate 0.1% among 190,000; inhibition, % at 6.6 µM; Q9UNQ0; IgMXP3 cells, flow cytometry;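 active means inhibition above 80%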;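 further: 0% = DMSO and 100% = nicardipine control wells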
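Assay system – ABCG2 IgMXP3 and barcoded ABCB1 CCRF-Adr cell mix · Input – 3 million cells/mL in well · Reagent – JC-1 fluorescent substrate · Compound – single test compound dose, 6.6 µM final · Timing – 10 min exposure at 25 °C with rotation, no wash · Detection – flow cytometry of retained JC-1 fluorescence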
DTT redox prof: compounds producing H2O2 with reducing agent – biochemical, NIH compound library profiling, artefact control for MLSCN library redox annotation, primary screen | DTT-dependent redox cycling H2O2, phenol red/HRP absorbance; 100% = 100 µM peroxide control, 0% = buffer | activation, % at 10 µM | hit rate 0.03% among 200,000 | AID 878;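 active means activation of at least 50% relative to the plate's high and low controls in the primary single-dose screen; inactive means activation below 50%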;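 further: compound incubated with DTT at 0.8 mM final as the reducing agent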
FLuc inhib CS: inhibits firefly luciferase, flagging false hits in luciferase inhibition screens; P08659; ATPLite firefly luciferase biochemical luminescence, 10 min; inhibition, % at 10 µM; hit rate 1.5% among 200,000;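 active means inhibition above about 50% when tested at 10 µM, limit read from the data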
ABCB1 block: blocks JC-1 efflux by human ABCB1 transporter. P08183. CCRF-Adr cells, flow cytometry. inhibition, % at 6.6 µM. hit rate 0.067% among 190,000; in the data active means inhibition above about 40%;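 further: 0% = vehicle and 100% = reference inhibitor; higher value means more JC-1 retained so stronger ABCB1 efflux block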
Target sequence (P08183 whole entry, looked up): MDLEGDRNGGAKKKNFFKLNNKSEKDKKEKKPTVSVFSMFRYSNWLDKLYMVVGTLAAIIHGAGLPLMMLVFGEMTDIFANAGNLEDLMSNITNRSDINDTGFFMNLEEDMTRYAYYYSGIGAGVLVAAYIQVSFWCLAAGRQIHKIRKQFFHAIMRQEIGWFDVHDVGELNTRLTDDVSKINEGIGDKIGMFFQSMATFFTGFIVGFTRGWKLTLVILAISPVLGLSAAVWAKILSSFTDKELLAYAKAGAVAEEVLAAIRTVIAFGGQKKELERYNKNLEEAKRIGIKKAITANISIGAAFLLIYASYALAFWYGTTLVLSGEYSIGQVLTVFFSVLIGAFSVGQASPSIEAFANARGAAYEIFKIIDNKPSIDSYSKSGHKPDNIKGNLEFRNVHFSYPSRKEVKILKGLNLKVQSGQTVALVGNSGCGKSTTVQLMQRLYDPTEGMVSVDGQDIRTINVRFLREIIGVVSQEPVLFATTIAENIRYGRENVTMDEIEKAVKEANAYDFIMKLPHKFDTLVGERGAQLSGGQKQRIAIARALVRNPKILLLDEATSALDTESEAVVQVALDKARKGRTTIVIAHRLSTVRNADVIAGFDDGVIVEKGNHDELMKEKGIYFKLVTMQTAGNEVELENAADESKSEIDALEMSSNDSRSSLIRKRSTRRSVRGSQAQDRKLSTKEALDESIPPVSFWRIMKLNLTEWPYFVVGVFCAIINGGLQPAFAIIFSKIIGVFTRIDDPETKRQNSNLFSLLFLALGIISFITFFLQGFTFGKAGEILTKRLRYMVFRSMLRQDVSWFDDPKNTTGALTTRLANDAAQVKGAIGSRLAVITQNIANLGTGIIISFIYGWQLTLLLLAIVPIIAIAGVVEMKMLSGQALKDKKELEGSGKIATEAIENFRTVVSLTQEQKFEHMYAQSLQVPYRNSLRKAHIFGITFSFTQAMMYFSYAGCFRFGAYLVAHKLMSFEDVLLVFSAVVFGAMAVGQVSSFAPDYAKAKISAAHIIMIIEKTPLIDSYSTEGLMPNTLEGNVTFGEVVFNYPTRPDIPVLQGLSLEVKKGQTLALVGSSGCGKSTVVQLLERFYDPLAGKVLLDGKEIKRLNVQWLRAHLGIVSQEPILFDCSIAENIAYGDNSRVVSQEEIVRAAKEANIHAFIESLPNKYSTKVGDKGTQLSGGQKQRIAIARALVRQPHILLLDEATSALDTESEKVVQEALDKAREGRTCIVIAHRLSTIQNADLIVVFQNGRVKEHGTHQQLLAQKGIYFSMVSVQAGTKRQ
The depositor's hits bear a star; nt = no result given. An excerpt weighted towards active compounds, which were near 2.7% of everything screened.

SMILES | FLuc act counter | Measles CPE | ABCG2 inh | DTT redox prof | FLuc inhib CS | ABCB1 block
c1ccc(COc2ccc(-c3csnn3)cc2)cc1 | 0.8 | 34.0 | 17.0 | 3.8 | 17.1 | -0.1
N#Cc1c(N2C(=O)Nc3ccccc3N2O)sc2c1CCCCCC2 | 0.4 | 9.0 | -3.3 | -0.1 | 55.5* | -0.6
CCOC(=O)c1sc(-c2ccccc2)cc1N | 0.9 | 7.5 | 0.4 | -0.6 | 8.5 | 0.0
CCOc1ccccc1NS(=O)(=O)c1cn(C)nc1C | 1 | nt | -0.8 | -0.2 | -4.1 | -0.2
Cc1cccn2cc(COc3ccc(-c4ccccc4)cc3)nc12 | 0.9 | nt | 9.8 | -0.1 | 12.7 | 0.3
CC(C)(C)OC(=O)COc1cc(OCC(=O)OC(C)(C)C)c2c(=O)cc(-c3ccccc3)oc2c1 | 1 | 5.3 | 9.3 | 0.3 | 1.3 | 4.8
COc1cccc(OC)c1C(=O)NC(=S)Nc1ccc2c(c1)OCCO2 | 0.9 | nt | 0.7 | -0.2 | 10.6 | -0.3
CC(=O)NC12CC3CC(C1)CC(C(=O)OCC(=O)Nc1ncc(Cl)c(C)c1Cl)(C3)C2 | 1.1 | 22.2 | 2.3 | -0.2 | -7.9 | 0.4
COc1cc(OC)cc(-c2nc3ccccc3s2)c1 | 0.8 | 6.2 | 5.1 | 1.7 | 23.3 | 0.8
Cc1cccc(C(C(N)=O)c2ncc(C(F)(F)F)cc2Cl)c1 (configuration not stated) | 1 | nt | -0.4 | 0.2 | -4.4 | 0.4
CCCCN(C(=O)CSc1nnc(Nc2ccc(C)c(C)c2)s1)c1c(N)n(Cc2ccccc2)c(=O)[nH]c1=O | 0.4 | 10.9 | 2.8 | -1.1 | 63.0* | 1.6
N#CC1=C(N)N(c2ncn[nH]2)C2=C(C(=O)CCC2)C1c1ccc(F)cc1 (configuration not stated) | 1 | 12.7 | -1.4 | -0.2 | -3.2 | 0.1
O=c1c(-c2nn[nH]n2)coc2ccc(Cl)cc12 | 1 | nt | 4.9 | -1.1 | -4.1 | 1.1
Cc1c(Cl)c([N+](=O)[O-])nn1CC(=O)NC(C)C1CC2CCC1C2 (configuration not stated) | 1.1 | 48.4* | -3.0 | -0.3 | -6.4 | -0.6
O=C(COc1ccccc1)Nc1ccc(-c2nnc(-c3ccco3)o2)cc1 | 1 | 4.4 | -1.1 | 2.3 | -1.0 | -0.8
O=C(CN1CCCCC1)Nc1ccccc1 | 1 | 30.3* | 3.0 | 0.2 | -1.6 | 0.8
COc1cccc(-c2nnc(-c3ccco3)o2)c1 | 0.5 | 3.1 | 0.0 | -0.2 | 54.1* | -0.2
N#C/C(=C\c1ccc(Cl)cc1)c1n[nH]c(Cn2cncn2)n1 | 1 | 11.2 | 2.3 | 0.4 | -4.8 | 0.1
Cn1ncc2c(Nc3ccc(-c4ccccc4)cc3)ncnc21 | 1.2 | 75.4* | 2.4 | -2.2 | -20.4 | 0.1
COC(=O)C1=C(O)CSC1=Nc1ccc(C)cc1 | 1 | 26.0* | 4.1 | -0.1 | -4.8 | 0.1
O=C(/C=C/Nc1cccc(O)c1)c1ccccc1 | 0.1 | 21.9 | 6.2 | -1.8 | 94.7* | 1.3
CC(Sc1nncs1)C(=O)Nc1ccc2c(c1)OCO2 (configuration not stated) | 1 | nt | 15.1 | -0.4 | -0.5 | -1.1
C/C(=N\NC(=O)COc1ccc(C)cc1C(C)C)c1ccc(-n2ccnc2)cc1 | 0.6 | 11.2 | 33.5 | 0.7 | 42.7 | 2.1
CC(=O)NC1(C(F)(F)F)NC(=O)N(c2ccc(F)cc2)C1=O (configuration not stated) | 1.1 | nt | 0.8 | 0.2 | -11.6 | 0.1
N#Cc1c(Nc2ccccc2)c(/C=N/N=C/c2ccccc2)c[nH]c1=O | 1 | 25.7* | 0.9 | 0.3 | 0.9 | 0.2
SMILES | FLuc act counter | Measles CPE | ABCG2 inh | DTT redox prof | FLuc inhib CS | ABCB1 block
CCc1nnc(NC(=O)CSc2nc3c(cc2C#N)CCC3)s1 | 0.8 | 10.7 | 13.6 | 2.9 | 20.7 | 0.5
FC(F)(F)c1cc(C(F)(F)F)c2ccc(Oc3ccccc3)nc2n1 | 1.1 | 42.9* | -0.4 | 1.7 | -9.4 | -0.2
COc1cccc2cc(C(=O)Nc3cccc(C)n3)c(=O)oc12 | 0.5 | nt | nt | nt | 53.7* | nt
Cc1ccc(/C=c2/sc3nnc(-c4ccccc4Cl)n3c2=O)o1 | 0.9 | 6.2 | 57.7 | 0.1 | 6.2 | 1.8
N/C(=N\OC(=O)/C=C/c1ccccc1)c1ccncc1 | 0.7 | nt | 6.1 | -0.2 | 34.9 | -0.3
Cc1oc(CC(C)C)cc1C(=O)Nc1cccc2ccccc12 | 1 | 37.1* | -0.1 | -2.8 | -3.1 | 0.8
[O-][N+]1=C(c2cccs2)CN(O)C1 | 1.1 | 34.3* | 0.0 | 3.2 | -7.6 | 0.0
CCn1cc(C2C(C(=O)Nc3cc(C)ccn3)=C(C)NC3=C2C(=O)CC(C)(C)C3)c(C)n1 (configuration not stated) | 1.1 | 15.4 | 2.3 | -0.1 | -7.0 | 0.2
COCC(C)n1c(C)cc(C(=O)CN2C(=O)NC(Cc3c[nH]c4ccccc34)C2=O)c1C (configuration not stated) | 1.1 | 16.6 | 1.0 | 0.1 | -6.4 | 0.3
O=C(CCSCc1ccccc1Cl)NC1CCCC1 | 1.1 | 6.3 | 2.0 | -0.6 | -8.2 | 0.1
Cc1nn2cc(-c3ccccc3)nc2s1 | 0.5 | 19.7 | 0.0 | 0.0 | 47.4 | 0.0
Cc1ccc(NC(=O)C(=O)NCc2ccc(/C=N/NC(=O)c3c(C)nc4ccccn34)o2)cc1 | 0.3 | 19.0 | 40.3 | 0.5 | 72.6* | -0.2
O=C1C2CCCN2C(c2cccs2)N1c1ccc(Cl)cc1 (configuration not stated) | 1 | 25.2* | 4.3 | 7.7 | 1.8 | 0.2
CCn1c(SCC(=O)OC2CCCCC2)nnc1-c1ccncc1 | 1 | 7.7 | 5.8 | 1.6 | -1.7 | 1.1
Cn1c(-c2ccccc2)cnc1SCc1nc2ccccc2c(=O)[nH]1 | 0.4 | 22.2 | 0.4 | 3.2 | 60.8* | 0.1
CC1CC(C)CN(CCOc2ccc(Br)cc2)C1 (configuration not stated) | 1 | 7.4 | -1.1 | -0.6 | -2.1 | 0.2
O=C(c1ccco1)N1CCN(c2ncnc3c2nnn3Cc2ccccc2Cl)CC1 | 1 | 4.7 | 8.1 | 0.0 | -3.8 | 3.1
CC(=O)Nc1ccc(NC(=O)c2ccc(NS(=O)(=O)c3cc(C(C)(C)C)cc(C)c3C)cc2)cc1 | 1.1 | 2.1 | -21.5 | -0.3 | -6.7 | -1.8
O=C(/C=C/c1ccc(F)cc1)c1ccccc1Br | 1 | 4.3 | 13.5 | -0.1 | 3.1 | 0.8
O=C(Nc1ccc([N+](=O)[O-])cc1)Nc1ccc(OC(F)F)c(Cl)c1 | 1.1 | 2.7 | 86.2* | 0.5 | -6.6 | 27.5
CCCn1c(SCC(=O)N2c3ccccc3Sc3ccccc32)nc2ccccc21 | 1.1 | 33.2* | 6.2 | 1.6 | -6.9 | 2.9
Cc1ccnc(N/N=C/c2ccccc2)n1 | 0.5 | 4.0 | -0.2 | 0.1 | 51.2* | -0.4
